Experimental data from ChEMBL document CHEMBL1649151, “Urinary bactericidal activity of Doripenem versus that of levofloxacin in patients with complicated urinary tract infections or pyelonephritis” (Antimicrob Agents Chemother, 2009).
In brackets after ≈: the same amount, converted by molar mass.

Key:
Proteus mirabilis [1] = assay: Antimicrobial activity against Proteus mirabilis 1134841 isolated from patient with pyelonephritis assessed as >3-log reduction in urinary bacterial titer after 4 hrs; format: functional, Urine
Outline: (§1)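 Patient urine was collected on day 3 of i.v. therapy (steady state) over 4-h intervals after infusion start, stored at –80°C, and sterile filtered. It was twofold serially diluted (1:0 to 1:131,072) in the patient's own pre-dose drug-free urine, inoculated to 1.0 x 10^6–9.5 x 10^6 CFU/ml, and incubated for 18 h at 37°C. Subcultures were grown on blood agar for 24 h. The UBT is the reciprocal of the highest dilution giving >99.9% kill.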

Pseudomonas aeruginosa [2] = assay: Antimicrobial activity against Pseudomonas aeruginosa […] assessed as >3-log reduction in urinary bacterial titer after 4 hrs; format: functional, Urine; outline: as §1
Escherichia coli [3] = assay: Antimicrobial activity against Escherichia coli 2062717 B-P isolated from patient with pyelonephritis by Etest; format: functional
Pseudomonas aeruginosa [4] = assay: Antimicrobial activity against Pseudomonas aeruginosa 1134642 isolated from patient with pyelonephritis assessed as >3-log reduction in urinary bacterial titer after 4 hrs; format: functional, Urine; outline: as §1
Staphylococcus aureus [5] = assay: Antimicrobial activity against Staphylococcus aureus 1134684 isolated from patient with pyelonephritis assessed as >3-log reduction in urinary bacterial titer after 20 hrs; format: functional, Urine; outline: as §1
Escherichia coli [6] = assay: Antimicrobial activity against Escherichia coli 1949821 B-M isolated from patient with pyelonephritis assessed as >3-log reduction in urinary bacterial titer after 12 hrs; format: functional, Urine
Outline: (§2)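 Urine was collected on day 3 of i.v. therapy (steady state) over 4-h intervals from infusion start (0–4 to 20–24 h), stored at –80°C and sterile filtered. It was serially diluted twofold (1:0 up to 1:131,072) in the patient's own pre-dose drug-free urine. Microdilution used a final inoculum of 1.0 x 10^6 to 9.5 x 10^6 CFU/ml, incubated 18 h at 37°C in air. 10 µl was subcultured onto 5% blood Columbia agar for 24 h at 37°C. The bactericidal endpoint was >99.9% (>3-log) kill, reported as a reciprocal titer.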

Pseudomonas aeruginosa [7] = assay: Antimicrobial activity against Pseudomonas aeruginosa 1134642 isolated from patient with pyelonephritis assessed as >3-log reduction in urinary bacterial titer after 8 hrs; format: functional, Urine; outline: as §1
Escherichia coli [8] = assay: Antimicrobial activity against Escherichia coli 1949820 B-N isolated from patient with pyelonephritis assessed as >3-log reduction in urinary bacterial titer after 4 hrs; format: functional, Urine; outline: as §2
Escherichia coli [9] = assay: Antimicrobial activity against Escherichia coli 1949821 B-M isolated from patient with pyelonephritis assessed as >3-log reduction in urinary bacterial titer after 20 hrs; format: functional, Urine; outline: as §2
Pseudomonas aeruginosa [10] = assay: Antimicrobial activity against Pseudomonas aeruginosa 1134642 isolated from patient with pyelonephritis assessed as >3-log reduction in urinary bacterial titer after 20 hrs; format: functional, Urine; outline: as §1
Escherichia coli [11] = assay: Antimicrobial activity against Escherichia coli 1889646 B-F isolated from patient with pyelonephritis by Etest; format: functional
Escherichia coli [12] = assay: Antimicrobial activity against Escherichia coli 1949821 B-M isolated from patient with pyelonephritis assessed as >3-log reduction in urinary bacterial titer after 24 hrs; format: functional, Urine; outline: as §2
Escherichia coli [13] = assay: Antimicrobial activity against Escherichia coli 1949820 B-N isolated from patient with pyelonephritis assessed as >3-log reduction in urinary bacterial titer after 16 hrs; format: functional, Urine; outline: as §2
Escherichia coli [14] = assay: Antimicrobial activity against Escherichia coli 1949820 B-N isolated from patient with pyelonephritis assessed as >3-log reduction in urinary bacterial titer after 8 hrs; format: functional, Urine; outline: as §2
Staphylococcus aureus [15] = assay: Antimicrobial activity against Staphylococcus aureus 1134684 isolated from patient with pyelonephritis assessed as >3-log reduction in urinary bacterial titer after 24 hrs; format: functional, Urine; outline: as §1
Enterococcus faecalis [16] = assay: Antimicrobial activity against Enterococcus faecalis 1780065 B-B isolated from patient with pyelonephritis assessed as >3-log reduction in urinary bacterial titer after 24 hrs; format: functional, Urine
Outline: (§3)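 Urine was collected before dosing and on day 3 of i.v. therapy (steady state), in 4-h intervals from infusion start (0–4 to 20–24 h), stored at −80°C and sterile filtered. It was serially diluted twofold (1:0 to 1:131,072) in the patient's drug-free pre-dose urine. Microdilution used an inoculum of 1.0 x 10^6–9.5 x 10^6 CFU/ml, incubated 18 h at 37°C, then subcultured 24 h on blood agar. The endpoint was >99.9% kill, reported as reciprocal titer.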

Pseudomonas aeruginosa [17] = assay: Antimicrobial activity against Pseudomonas aeruginosa […] assessed as >3-log reduction in urinary bacterial titer after 16 hrs; format: functional, Urine; outline: as §1
Escherichia coli [18] = assay: Antimicrobial activity against Escherichia coli 1135121 isolated from patient with pyelonephritis assessed as >3-log reduction in urinary bacterial titer after 24 hrs; format: functional, Urine; outline: as §3
Escherichia coli [19] = assay: Antimicrobial activity against Escherichia coli 1949821 B-M isolated from patient with pyelonephritis assessed as >3-log reduction in urinary bacterial titer after 16 hrs; format: functional, Urine; outline: as §2
Staphylococcus aureus [20] = assay: Antimicrobial activity against Staphylococcus aureus 1134684 isolated from patient with pyelonephritis assessed as >3-log reduction in urinary bacterial titer after 8 hrs; format: functional, Urine; outline: as §1
Pseudomonas aeruginosa [21] = assay: Antimicrobial activity against Pseudomonas aeruginosa […] assessed as >3-log reduction in urinary bacterial titer after 12 hrs; format: functional, Urine; outline: as §1
Escherichia coli [22] = assay: Antimicrobial activity against Escherichia coli 1949820 B-N isolated from patient with pyelonephritis assessed as >3-log reduction in urinary bacterial titer after 24 hrs; format: functional, Urine; outline: as §2
Proteus mirabilis [23] = assay: Antimicrobial activity against Proteus mirabilis 1134841 isolated from patient with pyelonephritis assessed as >3-log reduction in urinary bacterial titer after 8 hrs; format: functional, Urine; outline: as §1
Escherichia coli [24] = assay: Antimicrobial activity against Escherichia coli 1949820 B-N isolated from patient with pyelonephritis assessed as >3-log reduction in urinary bacterial titer after 12 hrs; format: functional, Urine; outline: as §2
Enterococcus faecalis [25] = assay: Antimicrobial activity against Enterococcus faecalis 1780065 B-B isolated from patient with pyelonephritis by Etest; format: functional
Proteus mirabilis [26] = assay: Antimicrobial activity against Proteus mirabilis 1134841 isolated from patient with pyelonephritis assessed as >3-log reduction in urinary bacterial titer after 20 hrs; format: functional, Urine; outline: as §1
Escherichia coli [27] = assay: Antimicrobial activity against Escherichia coli 1949821 B-M isolated from patient with pyelonephritis assessed as >3-log reduction in urinary bacterial titer after 4 hrs; format: functional, Urine; outline: as §2
Pseudomonas aeruginosa [28] = assay: Antimicrobial activity against Pseudomonas aeruginosa 1134642 isolated from patient with pyelonephritis assessed as >3-log reduction in urinary bacterial titer after 24 hrs; format: functional, Urine; outline: as §1
Escherichia coli [29] = assay: Antimicrobial activity against Escherichia coli 1949820 B-N isolated from patient with pyelonephritis assessed as >3-log reduction in urinary bacterial titer after 20 hrs; format: functional, Urine; outline: as §2
Pseudomonas aeruginosa [30] = assay: Antimicrobial activity against Pseudomonas aeruginosa ATCC 27853 isolated from patient with pyelonephritis by Etest; format: functional
Enterococcus faecalis [31] = assay: Antimicrobial activity against Enterococcus faecalis 1780065 B-B isolated from patient with pyelonephritis assessed as >3-log reduction in urinary bacterial titer after 12 hrs; format: functional, Urine; outline: as §3
Escherichia coli [32] = assay: Antimicrobial activity against Escherichia coli 1949821 B-M isolated from patient with pyelonephritis assessed as >3-log reduction in urinary bacterial titer after 8 hrs; format: functional, Urine; outline: as §1
Pseudomonas aeruginosa [33] = assay: Antimicrobial activity against Pseudomonas aeruginosa 1134642 isolated from patient with pyelonephritis by Etest; format: functional
Enterococcus faecalis [34] = assay: Antimicrobial activity against Enterococcus faecalis 1780065 B-B isolated from patient with pyelonephritis assessed as >3-log reduction in urinary bacterial titer after 8 hrs; format: functional, Urine; outline: as §3
Pseudomonas aeruginosa [35] = assay: Antimicrobial activity against Pseudomonas aeruginosa 1134642 isolated from patient with pyelonephritis assessed as >3-log reduction in urinary bacterial titer after 16 hrs; format: functional, Urine; outline: as §1

Row | SMILES | urinary bactericidal titer (Proteus mirabilis [1]) [reciprocal titer] | urinary bactericidal titer (Pseudomonas aeruginosa [2]) [reciprocal titer] | MIC (Escherichia coli [3]) [µg/mL] | urinary bactericidal titer (Pseudomonas aeruginosa [4]) [reciprocal titer] | urinary bactericidal titer (Staphylococcus aureus [5]) [reciprocal titer] | urinary bactericidal titer (Escherichia coli [6]) [titer] | urinary bactericidal titer (Pseudomonas aeruginosa [7]) [reciprocal titer] | urinary bactericidal titer (Escherichia coli [8]) [titer] | urinary bactericidal titer (Escherichia coli [9]) [titer] | urinary bactericidal titer (Pseudomonas aeruginosa [10]) [reciprocal titer] | MIC (Escherichia coli [11]) [µg/mL] | Time (Escherichia coli [12]) [h] | Time (Escherichia coli [13]) [h] | urinary bactericidal titer (Escherichia coli [14]) [titer] | urinary bactericidal titer (Staphylococcus aureus [15]) [reciprocal titer] | Time (Enterococcus faecalis [16]) [h] | urinary bactericidal titer (Pseudomonas aeruginosa [17]) [reciprocal titer] | urinary bactericidal titer (Escherichia coli [18]) [reciprocal titer] | Time (Escherichia coli [19]) [h] | urinary bactericidal titer (Staphylococcus aureus [20]) [reciprocal titer] | further results
1 | C[C@@H](O)[C@H]1C(=O)N2C(C(=O)O)=C(S[C@@H]3CN[C@H](CNS(N)(=O)=O)C3)[C@H](C)[C@H]12 [DORIPENEM] | 2048 | 2048 | ≤ 0.015 | 4096 | 8 | 32800 | 1024 | 32800 | 32800 | 4096 | 0.03 (≈ 0.0713 µM) | 5120 | 8192 | 12300 | 1.5 | 32 | 1540 | 4096 | 8192 | 4 | urinary bactericidal titer (Pseudomonas aeruginosa [21]): 3070 reciprocal titer; Time (Escherichia coli [22]): 5120 h; urinary bactericidal titer (Proteus mirabilis [23]): 1024 reciprocal titer; urinary bactericidal titer (Escherichia coli [24]): 32800; MIC (Enterococcus faecalis [25]): 4 µg/mL (≈ 9.51 µM); urinary bactericidal titer (Proteus mirabilis [26]): 8192 reciprocal titer; urinary bactericidal titer (Escherichia coli [27]): 32800; urinary bactericidal titer (Pseudomonas aeruginosa [28]): 1280 reciprocal titer; urinary bactericidal titer (Escherichia coli [29]): 32800; MIC (Pseudomonas aeruginosa [30]): 0.12 µg/mL (≈ 0.285 µM); urinary bactericidal titer (Enterococcus faecalis [31]): 192 reciprocal titer; urinary bactericidal titer (Escherichia coli [32]): 12300 titer; MIC (Pseudomonas aeruginosa [33]): 2 µg/mL (≈ 4.76 µM); Time (Enterococcus faecalis [34]): 32 h; urinary bactericidal titer (Pseudomonas aeruginosa [35]): 2048 reciprocal titer
2 | C[C@H]1COc2c(N3CCN(C)CC3)c(F)cc3c(=O)c(C(=O)O)cn1c23.C[C@H]1COc2c(N3CCN(C)CC3)c(F)cc3c(=O)c(C(=O)O)cn1c23.O [LEVOFLOXACIN] | 0 | 16 | 8 | 2 | 2 | 64 | 2 | 4 | 48 | 1 | > 8 | 40 | 0.5 | 2 | 2 | 6 | 8 | 2 | 48 | 4 | urinary bactericidal titer (Pseudomonas aeruginosa [21]): 8 reciprocal titer; Time (Escherichia coli [22]): 0 h; urinary bactericidal titer (Proteus mirabilis [23]): 0 reciprocal titer; Time (Escherichia coli [24]): 0.5 h; MIC (Enterococcus faecalis [25]): 1 µg/mL; urinary bactericidal titer (Proteus mirabilis [26]): 0 reciprocal titer; Time (Escherichia coli [27]): 192 h; urinary bactericidal titer (Pseudomonas aeruginosa [28]): 0 reciprocal titer; Time (Escherichia coli [29]): 1 h; MIC (Pseudomonas aeruginosa [30]): 0.25 µg/mL; urinary bactericidal titer (Enterococcus faecalis [31]): 16 reciprocal titer; urinary bactericidal titer (Escherichia coli [32]): 128 titer; MIC (Pseudomonas aeruginosa [33]): 16 µg/mL; Time (Enterococcus faecalis [34]): 16 h; urinary bactericidal titer (Pseudomonas aeruginosa [35]): 1 reciprocal titer
